Test results taken from publication PMC5045767 (Bioorganic & medicinal chemistry, 2016).
Values after ≈ are worked out from the molar mass of the structure shown. “Also recorded” adds a separate entry of the source. Like-named read-outs stand apart in the source and are kept apart here.

Columns and labels:
[1] = test system: E. faecium BM4105-RF; test: MIC, broth double dilution; type: cell-based; conditions: Enterococcus faecium, BM4105RF, strain AF = E. faecium BM4105-RF
[2] = test system: MRSA S22 (strain W); test: time-kill assay; type: cell-based, S. aureus; conditions: 4× MIC, over 24 h
[3] = test system: S. epidermidis ATCC 35984 (strain AC); test: membrane disruption, propidium iodide staining; type: cell-based; conditions: 1× and 4× MIC
Summary of the method: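 Membrane integrity was assessed by propidium iodide uptake, with red-stained cells scored as membrane-compromised. […] Controls: untreated and aminoglycoside-treated cells (negative), and a tobramycin derivative carrying a C14 linear alkyl thioether at the 6″-position (positive).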

[4] = test system: S. epidermidis ATCC 35984 (strain AC); test: ROS production, DCFH-DA staining; type: cell-based; conditions: 1× and 4× MIC, 1 h at 37 °C
Summary of the method: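 Untreated cells served as negative control and 1 mM H2O2 as positive control. Cells were then stained with DCFH-DA (40 μg/mL) and examined by fluorescence microscopy.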

[5] = test system: S. aureus strains; test: MIC over the panel of S. aureus strains; type: cell-based
[6] = test system: HEK-293; test: mammalian cytotoxicity; type: cell-based; conditions: for difference between cytotoxic concentration and MIC values: HEK-293 vs MRSA strains, depending on the strain; for cytotoxicity (significant = >20% cell death): up until 10 μg/mL, HEK-293
[7] = MIC broth double-dilution assay with the inoculum size of the time-kill assays; type: cell-based; conditions: inoculum 1×10^6 CFU/mL
[8] = test system: murine red blood cells (mRBCs); test: hemolytic assay; type: cell-based, mouse; conditions: compared to ebselen / among ebsulfur analogues tested
[9] = solubility in liquid Mueller-Hinton medium; type: physicochemical
[10] = test system: S. aureus ATCC 6538 (strain A); test: reduction of established biofilm; type: cell-based; conditions: 1× to […] MIC tested, concentration not given
[11] = test system: NorA, efflux pump; conditions: NorA inhibitor; cited from earlier work
[12] = test system: S. aureus ATCC 25923; test: MIC, broth double dilution; type: cell-based; conditions: Staphylococcus aureus, ATCC25923, strain B = S. aureus ATCC 25923
[13] = test system: MRSA NRS77; test: MIC, broth double dilution; type: cell-based, S. aureus; conditions: Staphylococcus aureus, MRSA|NRS77, strain T = MRSA NRS77
[14] = test system: S. aureus ATCC 6538 (strain A); conditions: 2 μg/mL; cited from earlier work

With `O=c1c2ccccc2sn1-c1ccccc1` [2a, 2-phenyl-1,2-benzisothiazol-3(2H)-one] the MIC [1] was 2 to 7.8 µg/mL (≈ 8.8 to 34.3 µM), the “reduction of bacterial load” value [2] was 1.5 orders of magnitude and the “membrane disruption (PI uptake)” value [3] was “no sign of membrane disruption”. For the same compound, the “ROS production (DCFH-DA)” value [4] was “led to production of ROS”.
For `CC(C)c1ccc(-n2sc3ccccc3c2=O)cc1` [2e], the “improvement in MIC values when compared to the parent compound 2a” value [5] was “up to 16 fold”, the “difference between cytotoxic concentration and MIC values” [6] was “up to 40 fold” and the “cytotoxicity (significant = >20% cell death)” value [6] was “did not display any significant cytotoxicity”.
For `O=c1c2ccccc2sn1-c1cccc(Br)c1` [2g], the “MIC values with time-kill inoculum size compared with standard MIC” value (“MIC values … compared with standard MIC” for short) [7] was “remained identical”.
With `CC(C)c1cccc(-n2sc3ccccc3c2=O)c1` [2h] the MIC [1] was 2 to 7.8 µg/mL (≈ 7.42 to 29 µM), the “improvement in MIC values when compared to the parent compound 2a” value [5] was “up to 16 fold” and the “MIC values … compared with standard MIC” value [7] was “remained identical”. The “hemolytic activity, comparison” value [8] was “less hemolytic when compared to ebselen; also recorded: least hemolytic”, the “difference between cytotoxic concentration and MIC values” [6] was “up to 40 fold” and the “cytotoxicity (significant = >20% cell death)” value [6] was “did not display any significant cytotoxicity”.
`COc1cc(OC)cc(-n2sc3ccccc3c2=O)c1` [2k] showed an MIC [1] of 2 to 7.8 µg/mL (≈ 6.96 to 27.1 µM).
For `O=c1c2ccccc2sn1-c1cccc2ccccc12` [2l], the “cytotoxicity (significant = >20% cell death)” value [6] was “did not display any significant cytotoxicity”.
In the case of `O=c1c2ccccc2sn1-c1ccccn1` [2m], the solubility [9] is reported as “soluble enough for biological testing”.
For `CCCCCCn1sc2ccccc2c1=O` [3b], the “reduction of bacterial load” value [2] was 1.5 orders of magnitude, the “membrane disruption (PI uptake)” value [3] was “no sign of membrane disruption” and the “ROS production (DCFH-DA)” value [4] was “led to production of ROS”.
With `CCCCCCCCn1sc2ccccc2c1=O` [3c] the “reduction of bacterial load” value [2] was 1.5 orders of magnitude, the biofilm reduction [10] was “low to no biofilm reduction” and the “hemolytic activity, comparison” value [8] was “less hemolytic when compared to ebselen”. For the same compound, the “membrane disruption (PI uptake)” value [3] was “no sign of membrane disruption” and the “ROS production (DCFH-DA)” value [4] was “led to production of ROS”.
In the case of `O=[N+]([O-])c1ccc2[nH]c(-c3ccccc3)cc2c1` [5-nitro-2-phenyl-(1H)-indole], the IC50 [11] is given as < 5 µM.
With `NCC[C@H](O)C(=O)N[C@@H]1C[C@H](N)[C@@H](O[C@H]2O[C@H](CN)[C@@H](O)[C@H](O)[C@H]2O)[C@H](O)[C@H]1O[C@H]1O[C@H](CO)[C@@H](O)[C@H](N)[C@H]1O` [AMK, amikacin, reference compound] the MIC [12] was ≤ 0.5 µg/mL, the MIC [13] was ≤ 0.5 µg/mL and the MIC [1] was ≥ 125 µg/mL. The “MIC values … compared with standard MIC” value [7] was “remained identical”.
With `O=c1c2ccccc2[se]n1-c1ccccc1` [Ebselen, 2-phenyl-1,2-benzisoselenazol-3(2H)-one, reference compound] the “MIC values … compared with standard MIC” value [7] was “remained identical”, the “cytotoxicity (significant = >20% cell death)” value [6] was “very similar” and the “membrane disruption (PI uptake)” value [3] was “no sign of membrane disruption”. The “ROS production (DCFH-DA)” value [4] was “led to production of ROS” and the biofilm reduction [14] was “approximately 60%”.
